From PubChem BioAssay
hiPSC survival = increases survival of single human iPS cells. survival enhancement, % at 20 µM. 0.044% of 360,000 active. hiPSC single-cell survival, ATPlite luminescence; 100% = ROCK inhibitor wells, 0% = DMSO; in the data active = survival enhancement above about 18%;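 also: cells exposed to compounds for 16 hours before the ATP read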
MIN6 prolif = induces beta-cell replication in MIN6 cells. MIN6 cells proliferation, ATPlite luminescence, 48 h; cells starved in 0.2% serum; 100% = growth in 10% serum. proliferation, % at 10 µM. 0.29% of 330,000 active. AID 2380;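 active = compounds whose signal lies at least 3.5 SD above the mean of all wells on their plate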
H9c2 protect = protects H9c2 cardiomyocytes from peroxide injury; protection from H2O2 cell death, % at 20 µM; H2O2 injury protection, ATPLite, 2 h; 0.63% of 360,000 active;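 active = compounds giving at least 50% protection of heart cells from peroxide-induced death in the single-dose screen, raw or plate-pattern-corrected value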
CRFBP-R2 agonist = agonists of human CRF-binding protein/CRF-R2 receptor complex. HEK293 CRF-R2/CRF-BP, calcium dye fluorescence (FLIPR); percent of saturating CRF peptide response. activation, % at 13.2 µM. 0.46% of 350,000 active. AID 588473;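 active = activation of at least 50%, plus an integration ratio under a set limit after plate pattern correction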
UCH37 DUB inh = blocks the human deubiquitinase UCH37; AID 588478; purified proteasome/UCH37, Ub-AMC cleavage fluorescence; inhibition, % (test concentration not listed); 0.33% of 330,000 active;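 active = mean inhibition over replicate wells above about 20%, limit read from the data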
Target sequence (Q9Y5K5 whole entry, looked up): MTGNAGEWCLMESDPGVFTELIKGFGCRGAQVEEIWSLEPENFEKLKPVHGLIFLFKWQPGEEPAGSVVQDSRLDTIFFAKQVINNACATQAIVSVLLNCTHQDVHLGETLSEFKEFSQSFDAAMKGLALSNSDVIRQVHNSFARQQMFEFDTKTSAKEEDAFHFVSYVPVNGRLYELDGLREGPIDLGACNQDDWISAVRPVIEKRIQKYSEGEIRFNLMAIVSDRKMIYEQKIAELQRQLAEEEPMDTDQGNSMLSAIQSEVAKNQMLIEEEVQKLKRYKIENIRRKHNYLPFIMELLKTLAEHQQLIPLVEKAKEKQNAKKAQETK
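System: Proteasome-associated human UCH37 deubiquitinase; Input: 0.15 nM proteasome in added enzyme buffer; Also added: Ub-AMC substrate from 1 µM stock; Incubation: 30 min compound-proteasome preincubation then 25 min substrate reaction, room temperature; Detection: fluorescence, ex 355 nm, em 460 nm; Read-out: % inhibition of Ub-AMC cleavage fluorescence; Benchmarks: no-proteasome and no-compound wells.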
CRFBP-R2 block = blocks CRF-induced signaling of the CRF-BP/CRF-R2 complex; HEK293 CRF-R2/CRF-BP, CRF-induced calcium fluorescence; inhibition, % at 11.8 µM; 0.59% of 350,000 active;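 active = inhibition of the ligand-induced calcium signal above about 50% at the single tested concentration, limit read from the data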
A number is an active result; . = inactive; / = no result shown. Sampled rows, rich in hits. Any-hit rate of the full collection: about 2.1%.

SMILES	hiPSC survival	MIN6 prolif	H9c2 protect	CRFBP-R2 agonist	UCH37 DUB inh	CRFBP-R2 block
CC(C)C(=O)NC(c1cccs1)c1cc([N+](=O)[O-])c2cccnc2c1O (stereo unspecified)	.	.	55.6	.	.	.
CC(Oc1ccccc1)C(=O)Nc1nc(-c2ccncc2)cs1 (stereo unspecified)	25	.	.	.	.	.
Cc1ccc(Nc2nc(-c3c(C)nc4ncccn34)cs2)cc1	.	.	.	.	.	.
COc1ccc(C(C)=NOCC(=O)N=Nc2c(O)[nH]c3ccccc23)cc1	/	/	/	/	.	/
N#C/C(=C\c1ccc(F)c(F)c1)C(=O)NC1CCCCC1	.	.	.	.	.	.
COc1ccc(S(=O)(=O)N(CCCN2CCCC2=O)Cc2cc3cc(C)c(C)cc3[nH]c2=O)cc1	.	/	47	.	/	.
CC(N=C1NS(=O)(=O)c2ccccc21)C(=O)N1CCc2ccccc2C1 (stereo unspecified)	.	.	.	.	.	106
O=c1cccccc1NCc1ccccc1	.	.	.	.	.	.
Cc1onc(-c2ccccc2Cl)c1C(=O)Nc1ccc(S(=O)(=O)Nc2nccs2)cc1	.	.	.	.	30	.
Cc1cc(C)nc(NC(=NCCc2c[nH]c3ccccc23)NC(=O)Nc2ccccc2)n1	.	.	.	.	.	.
COc1ccc(C(=O)ON=C2CCCc3nonc32)cc1	/	/	/	/	.	/
CC(OC(=O)Cc1n[nH]c(=O)c2ccccc12)C(=O)Nc1ccc(S(N)(=O)=O)cc1 (stereo unspecified)	.	.	.	.	.	.
CCOC(=O)c1ccc(NC(=O)c2nc[nH]c2C(=O)NCCCNC(=O)c2[nH]cnc2C(=O)Nc2ccc(C(=O)OCC)cc2)cc1	.	.	.	.	.	.
COc1ccc2[nH]c(=O)c(CN(c3ccccc3OC)S(=O)(=O)c3ccccc3)cc2c1	.	.	68	.	.	.
CC(C)(C)c1nn(-c2ccccc2)c2[nH]c(=O)c(CNCc3ccco3)cc12	.	.	79	.	.	.
CC(Oc1cccc(Cl)c1)C(=O)Nc1nc(-c2ccccn2)cs1 (stereo unspecified)	.	.	50	.	.	.
Cc1cc(-c2ccccc2)nc(N/N=C/c2ccc([N+](=O)[O-])cc2)n1	.	.	53	.	/	.
O=C(CCc1nc2ccccc2c(=O)[nH]1)NCc1cccc(Cl)c1	.	.	.	.	.	.
COc1ccc(CCN(Cc2nc3ccccc3c(=O)[nH]2)C(=O)c2ccco2)cc1	.	.	.	.	.	.
CN(C)c1ccc(/C=C/C(=O)c2ccc3c(c2)OCO3)cc1	.	.	.	135	/	.
Cc1ccc(OCC(O)Cn2c(NCCc3ccccc3)nc3c2c(=O)[nH]c(=O)n3C)cc1 (stereo unspecified)	.	.	.	.	.	.
CC[n+]1c(C=C2C=C(C)OC(C)=C2)sc2ccccc21	.	.	.	.	23	.
COc1ccc(S(=O)(=O)NNC(=O)c2csc(-n3nc(C)cc3C(F)(F)F)n2)cc1	.	.	.	.	.	61
O=C(O)c1ccccc1NS(=O)(=O)c1ccc(N/N=C/c2cccc(O)c2O)c([N+](=O)[O-])c1	.	/	.	.	/	.
Cc1nnc(SCC(=O)N(C)Cc2ccccc2)[nH]c1=O	.	.	.	.	.	88.0
SMILES	hiPSC survival	MIN6 prolif	H9c2 protect	CRFBP-R2 agonist	UCH37 DUB inh	CRFBP-R2 block
CN(N=Cc1cccc(Br)c1)C1=NS(=O)(=O)c2ccccc21	/	/	/	/	.	/
COCCCNc1ccn2nc(-c3ccc(OCCN4CCOCC4)cc3)cc2n1	.	/	.	/	/	/
CCCCOc1ccc(C2OC34CCCCC3C(C#N)(C#N)C2(C#N)C(=N)O4)cc1 (stereo unspecified)	.	9.8	.	.	/	.
CC(=NO)C(=O)NCc1ccccn1	/	/	/	/	.	/
COc1ccc(C=NNC(=O)c2csc(-n3nc(C)cc3C(F)(F)F)n2)cc1	/	/	/	/	.	/
Cc1ccc(CNC(=O)CN(c2ccc(C)cc2)S(=O)(=O)c2c(C)nn(C)c2C)cc1	.	.	.	.	.	83
CCC(C)(C)NC(=O)C(c1sccc1C)N(Cc1ccco1)C(=O)c1csnn1 (stereo unspecified)	.	.	.	.	.	.
C/C(C=NNc1nc(C)cc(C)n1)=C\c1ccc(C(C)C)cc1	/	/	/	/	.	/
C[C@@H](N)C(=O)NCC1CCC(C(=O)N[C@@H](Cc2ccccc2)C(=O)O)CC1 (stereo partly specified)	/	/	/	/	.	/
COc1cc2c(C#CCCO)c(-c3ccsc3)oc(=O)c2cc1OC	.	.	64	.	.	.
Cc1nn(C)c2ncc(C(=O)c3ccccc3O)cc12	.	.	.	.	.	.
Cc1ccsc1C=NNC(=O)CNC(=O)c1ccccc1	/	/	/	/	.	/
CCN(CC)C(=O)c1ccc2c3c(cccc13)C(=O)N(CCc1ccc(OC)c(OC)c1)C2=O	.	.	71	.	.	.
O=C(Nc1ccc(SC(F)F)cc1)c1ccc2c(=O)n3c(nc2c1)CCC3	.	.	.	74	.	.
COc1cc(C=NNC(=O)c2cccnc2)ccc1OC(=O)c1ccco1	/	/	/	/	.	/
CCN1/C(=C/C=C/C=C/c2sc3ccccc3[n+]2CC)Sc2ccccc21	/	.	/	/	/	/
COc1cc(/C=C2\SC(=S)N(NC(=O)c3cccc(O)c3)C2=O)ccc1O	.	.	.	64.4	.	.
C=CCN1C(=O)/C(=C/C(=O)OC)SC1=NNC(=O)c1ccccc1	/	/	/	/	.	/
Cc1ccc(S(=O)(=O)/N=C(/Nc2cccc(C(=O)O)c2)c2ccccc2)cc1	.	.	.	.	/	.
COc1ccc(Cl)cc1NC(=O)CC(C)=NNC(=O)c1ccccc1[N+](=O)[O-]	/	/	/	/	.	/
CN(C)c1ccc(C=NNC(=S)NCc2ccco2)cc1	/	/	/	/	.	/
Cc1cccc(N/C(N)=N/c2nc(C)cc(C)n2)c1	.	.	.	81.1	.	.
CCOC(=O)c1cnc(-n2nc(C)cc2C)nc1NCCc1ccccc1	.	.	61	.	.	.
COc1ccc(-[n+]2c(C)cc(/C=C3\Sc4ccccc4N3C)cc2C)cc1	.	.	.	/	24	/
Cc1cc(C)c(S(=O)(=O)/N=C2/C=C(Sc3ncn[nH]3)C(=O)c3ccccc32)cc1C	.	/	.	.	/	.
CN(C)C(=O)Nc1ccccc1	.	.	.	.	.	.
COc1ccc(-c2cc3nc(-c4ccccc4)cc(N4CCN(C(=O)c5ccoc5)CC4)n3n2)cc1	.	/	54	.	/	.
Cc1ccc(N/C(N)=N/c2nc(C)cc(C)n2)cc1	.	.	.	55.3	.	.
C=CCON=C(C)c1c(O)c(C)c(-c2ccccc2)n(-c2ccccc2)c1=O	/	/	/	/	.	/
COc1ccc(C2CC(c3cccs3)n3nc(N)nc3N2)cc1 (stereo unspecified)	.	.	62	.	.	.
